Measurements as given in ChEMBL document CHEMBL4414550, “Binding of Monovalent and Bivalent Ligands by Transthyretin Causes Different Short- and Long-Distance Conformational Changes” (J Med Chem, 2019).
Values belong to the molecule of their own block, whether it stands above or below them. Activity calls are given as the source filed them. No cut-off for these calls is given here.

Key:
[1] = target: Transthyretin (Homo sapiens) (UniProt P02766); assay: Binding affinity to His6-tagged wild-type TTR (unknown origin) expressed in Escherichia coli BL21 star (DE3) assessed as assignment of protein resonance by TROSY [1H-13C-15N] HNCA spectroscopy
Summary of the method: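 3D HNCA spectra of TTR acquired in the presence of ligand to confirm the backbone resonance assignment. The assignment was made de novo from TROSY multidimensional experiments at 310 K, pH 7.0 and 7.4.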

[2] = target: Transthyretin (Homo sapiens) (UniProt P02766); assay: Binding affinity to His6-tagged wild-type TTR (unknown origin) expressed in Escherichia coli BL21 star (DE3) at 0.5:1 ratio of test compound to protein by 2D TROSY [1H-15N] spectroscopy
Summary of the method: (§1)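 50 μM TTR in 600 μL titrated with ligand from 10 mM stocks in DMSO-d6 (up to 6 μL; at most 1% v/v DMSO-d6). 2D [1H,15N] TROSY spectra recorded at ligand/protein ratios 0, 0.5, 1.0, 1.5 and 2.0 for the monovalent ligand and 0, 0.5 and 1.0 for the bivalent ligand. Per-residue amide shifts were expressed as a combined chemical shift change in ppm.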

[3] = target: Transthyretin (Homo sapiens) (UniProt P02766); assay: Binding affinity to His6-tagged wild-type TTR (unknown origin) expressed in Escherichia coli BL21 star (DE3) at 1:1 ratio of test compound to protein by 2D TROSY [1H-15N] spectroscopy; summary of the method: as §1
[4] = target: Transthyretin (Homo sapiens) (UniProt P02766); assay: Binding affinity to wild-type TTR (unknown origin) assessed as induction of chemical shift at E72 residue at 0.6:1 to 1:1 ratio of compound to protein by 2D TROSY [1H-15N] spectroscopy; summary of the method: as §1
[5] = target: Transthyretin (Homo sapiens) (UniProt P02766); assay: Binding affinity to wild-type TTR (unknown origin) assessed as induction of chemical shift at L17 residue at 0.6:1 to 1:1 ratio of compound to protein by 2D TROSY [1H-15N] spectroscopy; summary of the method: as §1
[6] = target: Transthyretin (Homo sapiens) (UniProt P02766); assay: Binding affinity to wild-type TTR (unknown origin) assessed as induction of chemical shift at A19 residue at 0.6:1 to 1:1 ratio of compound to protein by 2D TROSY [1H-15N] spectroscopy; summary of the method: as §1
[7] = target: Transthyretin (Homo sapiens) (UniProt P02766); assay: Binding affinity to wild-type TTR (unknown origin) assessed as induction of chemical shift at R21 residue at 0.6:1 to 1:1 ratio of compound to protein by 2D TROSY [1H-15N] spectroscopy; summary of the method: as §1
[8] = target: Transthyretin (Homo sapiens) (UniProt P02766); assay: Binding affinity to wild-type TTR (unknown origin) assessed as induction of chemical shift at G22 residue at 0.6:1 to 1:1 ratio of compound to protein by 2D TROSY [1H-15N] spectroscopy; summary of the method: as §1
[9] = target: Transthyretin (Homo sapiens) (UniProt P02766); assay: Binding affinity to wild-type TTR (unknown origin) assessed as induction of chemical shift at L58 residue at 0.6:1 to 1:1 ratio of compound to protein by 2D TROSY [1H-15N] spectroscopy; summary of the method: as §1
[10] = target: Transthyretin (Homo sapiens) (UniProt P02766); assay: Binding affinity to wild-type TTR (unknown origin) assessed as induction of chemical shift at H88 residue at 0.6:1 to 1:1 ratio of compound to protein by 2D TROSY [1H-15N] spectroscopy; summary of the method: as §1
[11] = target: Transthyretin (Homo sapiens) (UniProt P02766); assay: Binding affinity to wild-type TTR (unknown origin) assessed as induction of chemical shift at E92 residue at 0.6:1 to 1:1 ratio of compound to protein by 2D TROSY [1H-15N] spectroscopy; summary of the method: as §1
[12] = target: Transthyretin (Homo sapiens) (UniProt P02766); assay: Binding affinity to wild-type TTR (unknown origin) assessed as induction of chemical shift at T96 residue at 0.6:1 to 2:1 ratio of compound to protein by 2D TROSY [1H-15N] spectroscopy; conditions: in the assay text read “0.6:1 to 1:1 ratio” for “0.6:1 to 2:1 ratio”; summary of the method: as §1
[13] = target: Transthyretin (Homo sapiens) (UniProt P02766); assay: Binding affinity to wild-type TTR (unknown origin) assessed as induction of chemical shift at A108 residue at 0.6:1 to 1:1 ratio of compound to protein by 2D TROSY [1H-15N] spectroscopy; summary of the method: as §1
[14] = target: Transthyretin (Homo sapiens) (UniProt P02766); assay: Binding affinity to wild-type TTR (unknown origin) assessed as induction of chemical shift at A109 residue at 0.6:1 to 1:1 ratio of compound to protein by 2D TROSY [1H-15N] spectroscopy; summary of the method: as §1
[15] = target: Transthyretin (Homo sapiens) (UniProt P02766); assay: Binding affinity to wild-type TTR (unknown origin) assessed as induction of chemical shift at L110 residue at 0.6:1 to 1:1 ratio of compound to protein by 2D TROSY [1H-15N] spectroscopy; summary of the method: as §1
[16] = target: Transthyretin (Homo sapiens) (UniProt P02766); assay: Binding affinity to wild-type TTR (unknown origin) assessed as induction of chemical shift at Y114 residue at 0.6:1 to 1:1 ratio of compound to protein by 2D TROSY [1H-15N] spectroscopy; summary of the method: as §1
[17] = target: Transthyretin (Homo sapiens) (UniProt P02766); assay: Binding affinity to wild-type TTR (unknown origin) assessed as induction of chemical shift at S117 residue at 0.6:1 to 1:1 ratio of compound to protein by 2D TROSY [1H-15N] spectroscopy; summary of the method: as §1
[18] = target: Transthyretin (Homo sapiens) (UniProt P02766); assay: Binding affinity to wild-type TTR (unknown origin) assessed as induction of chemical shift at T118 residue at 0.6:1 to 1:1 ratio of compound to protein by 2D TROSY [1H-15N] spectroscopy; summary of the method: as §1
[19] = target: Transthyretin (Homo sapiens) (UniProt P02766); assay: Binding affinity to wild-type TTR (unknown origin) assessed as increase in bound resonance at L55 residue at 0.5:1 to 1:1 ratio of compound to protein by 2D TROSY [1H-15N] spectroscopy; summary of the method: as §1
[20] = target: Transthyretin (Homo sapiens) (UniProt P02766); assay: Binding affinity to wild-type TTR (unknown origin) assessed as induction of chemical shift at H90 residue at 1:1 ratio of compound to protein by 2D TROSY [1H-15N] spectroscopy; summary of the method: as §1
[21] = target: Transthyretin (Homo sapiens) (UniProt P02766); assay: Binding affinity to wild-type TTR (unknown origin) assessed as induction of chemical shift perturbation at A120 residue at 1:1 ratio of compound to protein by 2D TROSY [1H-15N] spectroscopy; summary of the method: as §1
[22] = target: Transthyretin (Homo sapiens) (UniProt P02766); assay: Binding affinity to wild-type TTR (unknown origin) assessed as chemical shift perturbation at protein dimer-dimer interface at 1:1 ratio of compound to protein by 2D TROSY [1H-15N] spectroscopy; summary of the method: as §1
[23] = target: Transthyretin (Homo sapiens) (UniProt P02766); assay: Binding affinity to wild-type TTR (unknown origin) assessed as chemical shift perturbation at DE loops at 1:1 ratio of compound to protein by 2D TROSY [1H-15N] spectroscopy; summary of the method: as §1
[24] = target: Transthyretin (Homo sapiens) (UniProt P02766); assay: Binding affinity to wild-type TTR (unknown origin) assessed as chemical shift perturbation at H1 helix at 1:1 ratio of compound to protein by 2D TROSY [1H-15N] spectroscopy; summary of the method: as §1
[25] = target: Transthyretin (Homo sapiens) (UniProt P02766); assay: Binding affinity to wild-type TTR (unknown origin) assessed as chemical shift perturbation at EH1 loops at 1:1 ratio of compound to protein by 2D TROSY [1H-15N] spectroscopy; summary of the method: as §1
[26] = target: Transthyretin (Homo sapiens) (UniProt P02766); assay: Binding affinity to wild-type TTR (unknown origin) assessed as chemical shift perturbation at CD loops at 1:1 ratio of compound to protein by 2D TROSY [1H-15N] spectroscopy; summary of the method: as §1
[27] = target: Transthyretin (Homo sapiens) (UniProt P02766); assay: Binding affinity to wild-type TTR (unknown origin) assessed as induction of chemical shift perturbation at V93 residue at 1:1 ratio of compound to protein by 2D TROSY [1H-15N] spectroscopy; summary of the method: as §1
[28] = target: Transthyretin (Homo sapiens) (UniProt P02766); assay: Binding affinity to wild-type TTR (unknown origin) assessed as chemical shift perturbation at K9 residue at 1:1 ratio of compound to protein by 2D TROSY [1H-15N] spectroscopy; summary of the method: as §1
[29] = target: Transthyretin (Homo sapiens) (UniProt P02766); assay: Binding affinity to wild-type TTR (unknown origin) assessed as formation of hydrogen bond between A25 and T49 at 1:1 ratio of compound to protein by 2D TROSY [1H-15N] spectroscopy

Activity [1]: Active
Activity [2]: Active
Activity [3]: Active
Activity [4]: Active
Activity [5]: inactive
Activity [6]: inactive
Activity [7]: inactive
Activity [8]: inactive
Activity [9]: inactive
Activity [10]: inactive
Activity [11]: inactive
Activity [12]: inactive
Activity [13]: inactive
Activity [14]: inactive
Activity [15]: inactive
Activity [16]: inactive
Activity [17]: inactive
Activity [18]: inactive
Activity [19]: Active
Activity [20]: Active
Activity [21]: Active
Activity [22]: Active
Activity [23]: Active
Activity [24]: Active
Activity [25]: Active
Activity [26]: Active
Activity [27]: Active
Activity [28]: Active
Activity [29]: Active
SMILES: O=C(O)c1ccccc1Nc1cc(Cl)c(OCCCCCCCOc2c(Cl)cc(Nc3ccccc3C(=O)O)cc2Cl)c(Cl)c1

Activity [1]: Active
Activity [2]: Active
Activity [19]: Active
Activity [20]: Active
Activity [21]: Active
SMILES: O=C(O)c1ccc2nc(-c3cc(Cl)cc(Cl)c3)oc2c1
